The values below come from PMC5508980 (Molecular nutrition & food research, 2017).

In experiment [1] the test system is HDAC activity in bovine cardiac tissue. Put plainly: Natural product library screen with class-selective HDAC substrates. As to conditions: 2 hours treatment. Format: biochemical. Summed up:
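The screen covered 131 natural compounds against bovine cardiac tissue lysate at 30 µg protein/well in PBS (pH 7.4 lysis buffer with Triton X-100 and NaCl). Test compound for 2 h, then separate class I, IIa or IIb fluorogenic acyl-lysine-AMC substrates for 2 h at 37 °C. Developer (Triton X-100, 3 µM TSA, 0.75 mg/ml trypsin) for 20 min; fluorescence read at 360/460 nm.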

The target in the next experiment is recombinant HDAC5 (Homo sapiens, UniProt Q9UQL6). Put plainly: Recombinant HDAC activity assay. Format: biochemical. As to conditions: 2 h, read-out: % HDAC activity, Class IIa HDACs, 5.
Chain of recombinant HDAC5 (Q9UQL6 whole entry): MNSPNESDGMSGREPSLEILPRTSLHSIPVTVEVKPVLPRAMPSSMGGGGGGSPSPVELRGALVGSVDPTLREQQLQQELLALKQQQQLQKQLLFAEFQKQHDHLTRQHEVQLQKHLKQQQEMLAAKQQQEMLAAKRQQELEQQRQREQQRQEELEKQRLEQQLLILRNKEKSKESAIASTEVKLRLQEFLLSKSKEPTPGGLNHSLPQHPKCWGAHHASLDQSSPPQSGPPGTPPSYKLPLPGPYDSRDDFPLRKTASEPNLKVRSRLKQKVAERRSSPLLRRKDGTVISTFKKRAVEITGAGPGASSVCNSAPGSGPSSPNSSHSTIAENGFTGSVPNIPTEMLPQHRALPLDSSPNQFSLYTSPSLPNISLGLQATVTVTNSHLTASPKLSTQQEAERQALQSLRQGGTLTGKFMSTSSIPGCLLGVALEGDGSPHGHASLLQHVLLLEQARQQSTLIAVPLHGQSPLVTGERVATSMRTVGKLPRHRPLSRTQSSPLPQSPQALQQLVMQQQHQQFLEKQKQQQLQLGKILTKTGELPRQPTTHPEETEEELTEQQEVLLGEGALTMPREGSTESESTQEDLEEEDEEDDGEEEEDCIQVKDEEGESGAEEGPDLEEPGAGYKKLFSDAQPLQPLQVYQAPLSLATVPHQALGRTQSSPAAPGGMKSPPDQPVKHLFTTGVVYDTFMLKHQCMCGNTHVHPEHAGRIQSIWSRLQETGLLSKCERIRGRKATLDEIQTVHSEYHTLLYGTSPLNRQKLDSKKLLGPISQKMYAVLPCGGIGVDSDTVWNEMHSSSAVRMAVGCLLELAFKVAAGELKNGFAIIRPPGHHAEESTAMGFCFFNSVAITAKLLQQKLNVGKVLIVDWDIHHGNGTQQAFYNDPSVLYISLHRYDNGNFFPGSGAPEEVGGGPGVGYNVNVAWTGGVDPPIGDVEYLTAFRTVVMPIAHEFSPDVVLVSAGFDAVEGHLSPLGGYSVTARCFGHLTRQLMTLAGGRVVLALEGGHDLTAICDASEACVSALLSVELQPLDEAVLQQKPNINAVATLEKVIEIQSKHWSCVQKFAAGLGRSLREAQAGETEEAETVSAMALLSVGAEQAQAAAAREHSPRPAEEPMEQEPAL
A further experiment concerns the target recombinant HDAC3 (Homo sapiens, UniProt O15379). Put plainly: Recombinant HDAC activity assay. As to conditions: 2 h, read-out: % HDAC activity, Class I HDACs, 3. It counts as biochemical.
The next experiment concerns H9c2 cells. Put plainly: Acetyl-H3K9/14 immunoblot of whole cell extract. Format: cell-based, rat. As to conditions: H9c2 myocytes, 50 µM, 2 hours. Summed up:
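H9c2 cells were grown in DMEM with 10% FBS and treated at 90% confluence for 2 h with test compound or DMSO, with TSA as positive control. Washed in ice-cold PBS, lysed in PBS pH 7.4 with 0.5% Triton X-100 and 300 mM NaCl plus inhibitors, sonicated and clarified. SDS-PAGE, nitrocellulose, acetyl-H3K9/14 and total H3 antibodies, chemiluminescence; densitometry; ANOVA with Tukey.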
(In general: Immunoblotting shows a protein as a band on a membrane.)

The target in another experiment is recombinant HDAC1 (Homo sapiens, UniProt Q13547). Put plainly: Recombinant HDAC activity assay. Format: biochemical. The conditions noted are these: 2 h, read-out: % HDAC activity, Class I HDACs, 1.
Chain of recombinant HDAC1 (Q13547 whole entry): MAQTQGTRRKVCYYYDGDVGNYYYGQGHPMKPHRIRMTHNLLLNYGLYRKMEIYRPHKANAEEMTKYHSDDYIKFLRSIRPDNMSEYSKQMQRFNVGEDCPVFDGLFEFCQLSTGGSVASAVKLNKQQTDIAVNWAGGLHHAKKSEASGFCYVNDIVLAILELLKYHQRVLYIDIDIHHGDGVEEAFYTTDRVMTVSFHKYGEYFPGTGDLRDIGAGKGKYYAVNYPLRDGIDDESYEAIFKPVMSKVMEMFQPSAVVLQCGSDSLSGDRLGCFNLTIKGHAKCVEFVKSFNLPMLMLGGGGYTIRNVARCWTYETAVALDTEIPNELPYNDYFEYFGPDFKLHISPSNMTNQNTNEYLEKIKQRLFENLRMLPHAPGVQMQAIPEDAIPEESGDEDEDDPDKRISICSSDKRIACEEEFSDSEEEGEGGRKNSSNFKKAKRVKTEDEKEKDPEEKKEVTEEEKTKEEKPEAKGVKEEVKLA
A further experiment addresses T1, recombinant HDAC7 (Homo sapiens, UniProt Q8WUI4).
T1 sequence (Q8WUI4 1-952): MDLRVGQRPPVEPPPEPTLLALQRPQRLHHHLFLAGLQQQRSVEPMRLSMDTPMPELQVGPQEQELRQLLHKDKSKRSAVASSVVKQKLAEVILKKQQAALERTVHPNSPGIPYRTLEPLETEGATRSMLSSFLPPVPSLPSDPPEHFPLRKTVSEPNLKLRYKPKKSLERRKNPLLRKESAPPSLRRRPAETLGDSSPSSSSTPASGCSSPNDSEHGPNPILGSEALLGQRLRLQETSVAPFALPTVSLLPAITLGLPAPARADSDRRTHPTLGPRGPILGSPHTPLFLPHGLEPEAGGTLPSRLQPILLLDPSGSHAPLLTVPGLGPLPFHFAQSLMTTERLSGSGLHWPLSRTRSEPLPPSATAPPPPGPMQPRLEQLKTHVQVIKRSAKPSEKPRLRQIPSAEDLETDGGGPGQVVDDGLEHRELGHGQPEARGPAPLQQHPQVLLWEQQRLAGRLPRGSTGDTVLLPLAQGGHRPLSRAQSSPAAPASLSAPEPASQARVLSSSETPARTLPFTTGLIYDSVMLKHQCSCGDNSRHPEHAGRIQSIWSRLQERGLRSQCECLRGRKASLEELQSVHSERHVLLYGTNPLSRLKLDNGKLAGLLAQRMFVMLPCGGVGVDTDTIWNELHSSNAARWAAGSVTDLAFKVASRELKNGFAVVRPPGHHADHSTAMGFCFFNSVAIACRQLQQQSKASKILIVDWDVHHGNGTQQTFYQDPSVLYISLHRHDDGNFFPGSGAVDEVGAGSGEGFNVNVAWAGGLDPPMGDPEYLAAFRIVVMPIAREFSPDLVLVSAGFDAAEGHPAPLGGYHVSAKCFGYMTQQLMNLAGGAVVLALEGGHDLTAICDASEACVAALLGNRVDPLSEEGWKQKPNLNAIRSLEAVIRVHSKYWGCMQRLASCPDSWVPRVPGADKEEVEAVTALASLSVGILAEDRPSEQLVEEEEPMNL
Put plainly: Recombinant HDAC activity assay. The conditions noted are these: 2 h, read-out: % HDAC activity, Class IIa HDACs, 7. It counts as biochemical.

For the next experiment, the target named is T2, recombinant HDAC6 (Homo sapiens, UniProt Q9UBN7).
T2 sequence (Q9UBN7 1-1215): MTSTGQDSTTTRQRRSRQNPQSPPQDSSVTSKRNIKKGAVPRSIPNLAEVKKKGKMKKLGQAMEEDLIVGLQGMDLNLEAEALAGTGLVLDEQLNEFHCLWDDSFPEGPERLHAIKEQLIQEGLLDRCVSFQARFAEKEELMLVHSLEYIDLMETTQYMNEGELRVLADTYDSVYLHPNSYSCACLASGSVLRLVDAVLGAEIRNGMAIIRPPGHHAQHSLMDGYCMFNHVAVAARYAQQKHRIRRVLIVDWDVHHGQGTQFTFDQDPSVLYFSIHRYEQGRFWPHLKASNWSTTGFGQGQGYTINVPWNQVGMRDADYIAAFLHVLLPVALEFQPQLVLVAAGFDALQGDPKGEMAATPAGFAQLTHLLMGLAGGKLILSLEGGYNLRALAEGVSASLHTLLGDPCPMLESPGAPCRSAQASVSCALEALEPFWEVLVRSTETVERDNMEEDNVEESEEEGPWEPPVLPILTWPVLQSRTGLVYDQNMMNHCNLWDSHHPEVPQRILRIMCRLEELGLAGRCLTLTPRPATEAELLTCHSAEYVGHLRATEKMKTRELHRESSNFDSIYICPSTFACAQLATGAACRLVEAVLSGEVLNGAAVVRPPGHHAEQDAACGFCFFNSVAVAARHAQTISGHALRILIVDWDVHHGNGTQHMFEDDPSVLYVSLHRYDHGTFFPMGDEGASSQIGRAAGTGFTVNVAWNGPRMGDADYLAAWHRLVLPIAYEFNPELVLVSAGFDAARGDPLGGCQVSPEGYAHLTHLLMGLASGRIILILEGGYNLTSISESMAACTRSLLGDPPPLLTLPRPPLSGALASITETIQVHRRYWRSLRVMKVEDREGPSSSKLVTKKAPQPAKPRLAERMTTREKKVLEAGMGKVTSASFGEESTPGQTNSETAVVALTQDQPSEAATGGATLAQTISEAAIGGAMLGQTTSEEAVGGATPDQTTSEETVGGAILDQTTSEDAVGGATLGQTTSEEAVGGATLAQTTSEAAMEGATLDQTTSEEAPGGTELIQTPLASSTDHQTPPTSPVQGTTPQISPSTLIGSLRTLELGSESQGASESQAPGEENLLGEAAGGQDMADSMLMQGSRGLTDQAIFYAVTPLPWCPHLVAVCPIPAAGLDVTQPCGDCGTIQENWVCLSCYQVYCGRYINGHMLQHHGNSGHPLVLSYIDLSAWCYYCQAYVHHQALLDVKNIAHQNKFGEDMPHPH
Put plainly: Recombinant HDAC activity assay. It counts as biochemical. As to conditions: 2 h, read-out: % HDAC activity, Class IIb HDACs, 6.

The target in the next experiment is recombinant HDAC2 (Homo sapiens, UniProt Q92769). Put plainly: Recombinant HDAC activity assay. It counts as biochemical. The conditions noted are these: 2 h, read-out: % HDAC activity, Class I HDACs, 2.
Chain of recombinant HDAC2 (Q92769 whole entry): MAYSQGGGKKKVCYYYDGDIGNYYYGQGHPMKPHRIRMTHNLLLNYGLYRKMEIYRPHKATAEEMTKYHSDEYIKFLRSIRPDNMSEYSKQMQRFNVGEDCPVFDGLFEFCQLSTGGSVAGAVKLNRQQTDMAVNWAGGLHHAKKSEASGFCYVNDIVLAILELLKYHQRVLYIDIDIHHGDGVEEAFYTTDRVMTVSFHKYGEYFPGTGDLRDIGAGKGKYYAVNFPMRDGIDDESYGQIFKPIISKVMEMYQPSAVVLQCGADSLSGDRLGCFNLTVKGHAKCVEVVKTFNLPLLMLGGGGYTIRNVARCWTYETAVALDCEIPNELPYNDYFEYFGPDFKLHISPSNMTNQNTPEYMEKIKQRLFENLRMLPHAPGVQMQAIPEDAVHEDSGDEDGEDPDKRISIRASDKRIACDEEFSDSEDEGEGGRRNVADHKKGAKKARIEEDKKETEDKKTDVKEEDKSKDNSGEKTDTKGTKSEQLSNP

Structures are written as SMILES.

Chain of recombinant HDAC3 (O15379 whole entry): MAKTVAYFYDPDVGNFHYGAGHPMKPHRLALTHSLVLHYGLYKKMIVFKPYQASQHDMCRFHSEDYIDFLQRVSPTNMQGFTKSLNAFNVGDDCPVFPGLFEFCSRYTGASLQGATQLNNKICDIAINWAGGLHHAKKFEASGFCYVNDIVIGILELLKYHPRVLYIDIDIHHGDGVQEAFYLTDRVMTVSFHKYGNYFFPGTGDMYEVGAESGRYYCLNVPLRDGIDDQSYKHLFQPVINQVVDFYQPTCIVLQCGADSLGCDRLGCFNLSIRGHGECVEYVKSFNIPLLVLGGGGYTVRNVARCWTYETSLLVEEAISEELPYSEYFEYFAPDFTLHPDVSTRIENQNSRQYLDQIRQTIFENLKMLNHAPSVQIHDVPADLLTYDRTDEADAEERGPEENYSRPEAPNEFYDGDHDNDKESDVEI
Chain of recombinant HDAC3 (Q9Y618 395-489 partner limits assumed): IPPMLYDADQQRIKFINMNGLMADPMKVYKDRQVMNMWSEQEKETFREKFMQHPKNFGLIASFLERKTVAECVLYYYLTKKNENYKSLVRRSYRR

`Cc1cc(O)c2c(c1)C(=O)c1cc(O)cc(O)c1C2=O` [Emodin]: the “catalytic HDAC activity across class I, IIa and IIb substrates, effect in words” value in experiment [1] was “dose-dependent pan-HDAC inhibition”. In addition, the remaining activity at 50 µM worked out at 31.4% at recombinant HDAC5; 35.1% on recombinant HDAC3; 35.8% on recombinant HDAC1; 53.1% at recombinant HDAC7; 38.8% at recombinant HDAC6; 35% on recombinant HDAC2. Besides, the “acetylation of histone 3 on lysine 9/14 (Ac-H3 K9/14) via immunoblot” value in the experiment with H9c2 cells was “increased”.
